Among the data in ChEMBL document CHEMBL1126896, “Preparation and anti-HIV activity of O-acylated heparin and dermatan sulfate derivatives with low anticoagulant effect” (J Med Chem, 1993) are EC50, APTT and Selectivity index values, retold here.

The subject of one assay is HuT78. The experiment in a line: Giant-cell formation between persistently HIV-1 infected HUT-78 cells and uninfected MOLT-4 cells. The assay is classed as functional, cell-based. An outline of the steps: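 MOLT-4 cells were co-cultured with an equal number of HUT-78 cells persistently infected with HIV-1 IIIB or HIV-2 ROD, with varying compound concentrations. Syncytia were counted by flow cytofluorography after 24 h. EC50 is the concentration giving 50% protection against giant-cell formation.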

Assay [1] in a line: In vitro anticoagulant activity determined by clotting test of activated partial thromboplastin time (APTT) on a pool of human plasma. The assay is classed as functional. In a few lines:
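Activated partial thromboplastin time clotting test on pooled human plasma, run on an automatic coagulometer. Activities were calculated according to the European Pharmacopoeia.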

The test system of assay [2] is MT4. The experiment in a line: Effective concentration to achieve 50% protection of MT-4 cells against the cytopathic effect of HIV-1. The assay is classed as functional, cell-based. On the technique in general: Protection from cytopathic effect is a common read-out in antiviral testing.
Assay [3] has as its system MT4. The experiment in a line: Effective concentration to achieve 50% protection of MT-4 cells against the cytopathic effect of HIV-2. The format is functional, cell-based.
Assay [4] has as its system MT4. Nature of the assay: Selectivity index for CC50 (cytotoxic concentration based on the reduction of the viability of mock-infected MT-4 cells) to that of EC50 against HIV-1. The assay is classed as functional. An outline of the steps:
(§1)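 MT-4 cells at 3 × 10^5 cells/mL were infected with HIV-1 IIIB or HIV-2 ROD at 100 CCID50/mL, or mock-infected, alongside serial compound dilutions. Viability was read by MTT after 5 days at 37 °C. CC50 comes from mock-infected cells and EC50 from protection against cytopathicity. Index = CC50/EC50.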

In assay [5] the test system is MT4. The experiment in a line: Selectivity index for CC50 (cytotoxic concentration based on reduction of viability of mock-infected MT-4 cells) to that of EC50 against HIV-2. The assay is classed as functional. In a few lines: as §1
Where [6] appears, read: Homo sapiens, HuT78, read-out: EC50.
Setting [7] is: Homo sapiens, MT4, read-out: EC50.

A word on the EC50: it is the concentration giving half of the maximal effect.

As to `CCCCCC(=O)OCC1OC(OC2C(C(=O)[O-])OC(OC3C(NC(C)=O)C(OC4C(C(=O)[O-])OC(C)C(OC(=O)CCCCC)C4O)OC(COC(=O)CCCCC)C3OS(=O)(=O)[O-])C(OC(=O)CCCCC)C2OC(=O)CCCCC)C(NC(C)=O)C(OC)C1OS(=O)(=O)[O-].[Na+].[Na+].[Na+].[Na+]` (configuration not stated), the EC50 in the assay on HuT78 (setting [6]) was 41 µg/mL; in the assay on MT4 [2] (setting [7]) it was 19.4 µg/mL; with MT4 [3] (setting [7]) it was 5.4 µg/mL. For the same molecule, the APTT in assay [1] stood at 3.4 IU mg-1. In addition, the figures for the Selectivity index with MT4 [4] and with MT4 [5] were 4 and 17.5, respectively.

Consider `COC1C(NC(C)=O)C(OC2C(C(=O)[O-])OC(OC3C(NC(C)=O)C(OC4C(C(=O)[O-])OC(C)C(OC(C)=O)C4O)OC(COC(C)=O)C3OS(=O)(=O)[O-])C(OC(C)=O)C2OC(C)=O)OC(COC(C)=O)C1OS(=O)(=O)[O-].[Na+].[Na+].[Na+].[Na+]` (configuration not stated), for which the EC50 with HuT78 (setting [6]) is greater than 50 µg/mL; with MT4 [2] (setting [7]), greater than 500 µg/mL; in the assay with MT4 [3] (setting [7]), 88 µg/mL. The APTT in assay [1] is on record as 1.7 IU mg-1. The molecule further showed a Selectivity index in the assay on MT4 [5] of 5.7.

`CC(=O)N[C@H]1[C@@H](O[C@H]2[C@H](O)[C@@H](OC(C)=O)[C@H](O[C@H]3[C@@H](OS(=O)(=O)[O-])[C@@H](NS(=O)(=O)[O-])[C@@H](O[C@H]4[C@H](O)[C@@H](OS(=O)(=O)[O-])[C@H](O[C@H]5[C@H](O)[C@@H](CO)O[C@@H]5COS(=O)(=O)[O-])O[C@H]4C(=O)[O-])O[C@@H]3COS(=O)(=O)[O-])O[C@@H]2C(=O)[O-])O[C@H](COS(=O)(=O)[O-])[C@@H](O[C@@H]2O[C@@H](C(=O)[O-])[C@@H](O)[C@H](O)[C@H]2OC(C)=O)[C@@H]1O.[Na+].[Na+].[Na+].[Na+].[Na+].[Na+].[Na+].[Na+].[Na+]` came in with an APTT in assay [1] of 11 IU mg-1. Moreover, the EC50 in the assay on MT4 [2] (setting [7]) came out at 77 µg/mL. In the assay on MT4 [4], the Selectivity index is recorded as greater than 8.

As to `COC1C(NC(C)=O)C(OC2C(C(=O)[O-])OC(OC3C(NC(C)=O)C(OC4C(C(=O)[O-])OC(C)C(OC(=O)CCC(=O)[O-])C4O)OC(COC(=O)CCC(=O)[O-])C3OS(=O)(=O)[O-])C(OC(=O)CCC(=O)[O-])C2OC(=O)CCC(=O)[O-])OC(COC(=O)CCC(=O)[O-])C1OS(=O)(=O)[O-].[Na+].[Na+].[Na+].[Na+].[Na+].[Na+].[Na+].[Na+].[Na+]` (configuration not stated), the APTT in assay [1] was 9 IU mg-1. Besides, the values for the EC50 in the assay with MT4 [2] (setting [7]) and with MT4 [3] (setting [7]) were 150 µg/mL and 50.4 µg/mL, respectively. The Selectivity index with MT4 [4] was 1.7; in the assay on MT4 [5], 2.

`CCCCCCCC(=O)OC/C(=C\C(=O)[O-])OC1OC(COS(=O)(=O)[O-])C(OC2OC(C(=O)[O-])C(OC3OC(COS(=O)(=O)[O-])C(OC4OC(C(=O)[O-])C(OC5OC(CS(=O)(=O)[O-])C(O)C(OC(=O)CCCCCCC)C5NS(=O)(=O)[O-])C(OC(=O)CCCCCCC)C4OS(=O)(=O)[O-])C(OC(=O)CCCCCCC)C3NS(=O)(=O)[O-])C(OC(=O)CCCCCCC)C2OS(=O)(=O)[O-])C(OC(=O)CCCCCCC)C1NS(=O)(=O)[O-].[Na+].[Na+].[Na+].[Na+].[Na+].[Na+].[Na+].[Na+].[Na+].[Na+].[Na+]` (configuration not stated): the EC50 in the assay with HuT78 (setting [6]) is 20 µg/mL; with MT4 [2] (setting [7]) it was 3.3 µg/mL; in the assay with MT4 [3] (setting [7]) it was greater than 23.2 µg/mL. In addition, the Selectivity index in the assay on MT4 [4] is listed as 6; with MT4 [5] it was greater than 1.

As for `CCCC(=O)OC/C(=C\C(=O)[O-])O[C@H]1O[C@H](COS(=O)(=O)[O-])[C@@H](O[C@@H]2O[C@@H](C(=O)[O-])[C@@H](O[C@H]3O[C@H](COS(=O)(=O)[O-])[C@@H](O[C@@H]4O[C@@H](C(=O)[O-])[C@@H](O[C@H]5O[C@H](CS(=O)(=O)[O-])[C@@H](O)[C@H](OC(=O)CCC)[C@H]5NS(=O)(=O)[O-])[C@H](OC(=O)CCC)[C@H]4OS(=O)(=O)[O-])[C@H](OC(=O)CCC)[C@H]3NS(=O)(=O)[O-])[C@H](OC(=O)CCC)[C@H]2OS(=O)(=O)[O-])[C@H](OC(=O)CCC)[C@H]1NS(=O)(=O)[O-].[Na+].[Na+].[Na+].[Na+].[Na+].[Na+].[Na+].[Na+].[Na+].[Na+].[Na+]` (stereo in doubt; 2d), the EC50 in the assay with HuT78 (hut78) was 2.6 µg/mL; in the assay with MT4 [2] (mt4) it was 0.35 µg/mL. In addition, the APTT in assay [1] came out at 12 IU mg-1. Besides, in the assay on MT4 [4], the Selectivity index is given as greater than 1430.

Consider `CCCC(=O)OC/C(=C\C(=O)[O-])O[C@H]1O[C@H](COS(=O)(=O)[O-])[C@@H](O[C@@H]2O[C@@H](C(=O)[O-])[C@@H](O[C@H]3O[C@H](COS(=O)(=O)[O-])[C@@H](O[C@@H]4O[C@@H](C(=O)[O-])[C@@H](O[C@H]5O[C@H](CS(=O)(=O)[O-])[C@@H](O)[C@H](OC(=O)CCC)[C@H]5NS(=O)(=O)[O-])[C@H](OC(=O)CCC)[C@H]4OS(=O)(=O)[O-])[C@H](OC(=O)CCC)[C@H]3NS(=O)(=O)[O-])[C@H](OC(=O)CCC)[C@H]2OS(=O)(=O)[O-])[C@H](OC(=O)CCC)[C@H]1NS(=O)(=O)[O-].[Na+].[Na+].[Na+].[Na+].[Na+].[Na+].[Na+].[Na+].[Na+].[Na+].[Na+]` (stereo in doubt; 3b), for which the APTT in assay [1] is 5 IU mg-1. Moreover, the EC50 is 0.32 µg/mL in the assay on MT4 [2] (mt4) and 1.94 µg/mL in the assay on MT4 [3] (mt4). The values for the Selectivity index in the assay with MT4 [4] and in the assay with MT4 [5] were 1121 and 185, respectively.

`CCCC(=O)OC/C(=C\C(=O)[O-])O[C@H]1O[C@H](COS(=O)(=O)[O-])[C@@H](O[C@@H]2O[C@@H](C(=O)[O-])[C@@H](O[C@H]3O[C@H](COS(=O)(=O)[O-])[C@@H](O[C@@H]4O[C@@H](C(=O)[O-])[C@@H](O[C@H]5O[C@H](CS(=O)(=O)[O-])[C@@H](O)[C@H](OC(=O)CCC)[C@H]5NS(=O)(=O)[O-])[C@H](OC(=O)CCC)[C@H]4OS(=O)(=O)[O-])[C@H](OC(=O)CCC)[C@H]3NS(=O)(=O)[O-])[C@H](OC(=O)CCC)[C@H]2OS(=O)(=O)[O-])[C@H](OC(=O)CCC)[C@H]1NS(=O)(=O)[O-].[Na+].[Na+].[Na+].[Na+].[Na+].[Na+].[Na+].[Na+].[Na+].[Na+].[Na+]` (stereo in doubt; 3c): the EC50 in the assay with HuT78 (hut78) came to 60.4 µg/mL; in the assay with MT4 [3] (mt4) it was 1.17 µg/mL. In assay [1], this molecule came in with an APTT of 7 IU mg-1. In addition, the figures for the Selectivity index in the assay with MT4 [4] and in the assay with MT4 [5] were 1032 and 282, respectively.

Take `CCCC(=O)OC/C(=C\C(=O)[O-])O[C@H]1O[C@H](COS(=O)(=O)[O-])[C@@H](O[C@@H]2O[C@@H](C(=O)[O-])[C@@H](O[C@H]3O[C@H](COS(=O)(=O)[O-])[C@@H](O[C@@H]4O[C@@H](C(=O)[O-])[C@@H](O[C@H]5O[C@H](CS(=O)(=O)[O-])[C@@H](O)[C@H](OC(=O)CCC)[C@H]5NS(=O)(=O)[O-])[C@H](OC(=O)CCC)[C@H]4OS(=O)(=O)[O-])[C@H](OC(=O)CCC)[C@H]3NS(=O)(=O)[O-])[C@H](OC(=O)CCC)[C@H]2OS(=O)(=O)[O-])[C@H](OC(=O)CCC)[C@H]1NS(=O)(=O)[O-].[Na+].[Na+].[Na+].[Na+].[Na+].[Na+].[Na+].[Na+].[Na+].[Na+].[Na+]` (stereo in doubt; 4a): the figures for the EC50 in the assay with HuT78 (hut78) and in the assay with MT4 [2] (mt4) were greater than 100 µg/mL and 115 µg/mL, respectively. Besides, in assay [1], the APTT is reported as 0.3 IU mg-1. Also, the figures for the Selectivity index in the assay on MT4 [4] and with MT4 [5] were greater than 4 and greater than 7140, respectively.

`CCCC(=O)OC/C(=C\C(=O)[O-])O[C@H]1O[C@H](COS(=O)(=O)[O-])[C@@H](O[C@@H]2O[C@@H](C(=O)[O-])[C@@H](O[C@H]3O[C@H](COS(=O)(=O)[O-])[C@@H](O[C@@H]4O[C@@H](C(=O)[O-])[C@@H](O[C@H]5O[C@H](CS(=O)(=O)[O-])[C@@H](O)[C@H](OC(=O)CCC)[C@H]5NS(=O)(=O)[O-])[C@H](OC(=O)CCC)[C@H]4OS(=O)(=O)[O-])[C@H](OC(=O)CCC)[C@H]3NS(=O)(=O)[O-])[C@H](OC(=O)CCC)[C@H]2OS(=O)(=O)[O-])[C@H](OC(=O)CCC)[C@H]1NS(=O)(=O)[O-].[Na+].[Na+].[Na+].[Na+].[Na+].[Na+].[Na+].[Na+].[Na+].[Na+].[Na+]` (stereo in doubt; 4b): the EC50 in the assay on HuT78 (hut78) came out at 17.4 µg/mL; with MT4 [2] (mt4), 20.9 µg/mL. This molecule registered an APTT in assay [1] of 1.5 IU mg-1. The Selectivity index in the assay with MT4 [4] was greater than 24; in the assay on MT4 [5], greater than 50000.

In the case of `CCCC(=O)OC/C(=C\C(=O)[O-])O[C@H]1O[C@H](COS(=O)(=O)[O-])[C@@H](O[C@@H]2O[C@@H](C(=O)[O-])[C@@H](O[C@H]3O[C@H](COS(=O)(=O)[O-])[C@@H](O[C@@H]4O[C@@H](C(=O)[O-])[C@@H](O[C@H]5O[C@H](CS(=O)(=O)[O-])[C@@H](O)[C@H](OC(=O)CCC)[C@H]5NS(=O)(=O)[O-])[C@H](OC(=O)CCC)[C@H]4OS(=O)(=O)[O-])[C@H](OC(=O)CCC)[C@H]3NS(=O)(=O)[O-])[C@H](OC(=O)CCC)[C@H]2OS(=O)(=O)[O-])[C@H](OC(=O)CCC)[C@H]1NS(=O)(=O)[O-].[Na+].[Na+].[Na+].[Na+].[Na+].[Na+].[Na+].[Na+].[Na+].[Na+].[Na+]` (stereo in doubt; 4j), the EC50 was 10.7 µg/mL with HuT78 (hut78) and 0.21 µg/mL in the assay on MT4 [3] (mt4). This molecule also showed an APTT in assay [1] of 19.8 IU mg-1. Further, the Selectivity index in the assay on MT4 [5] is given as 2381.
